{"source": "ChEMBL document CHEMBL1122127", "about": "“New anticancer agents: synthesis of 1,2-dihydropyrido[3,4-b]pyrazines (1-deaza-7,8-dihydropteridines)” (1982)", "key": {"[1]": {"test_system": "L1210", "experiment": "Inhibitory concentration against proliferation of cultured lymphoid leukemia L1210 cells during 48 hrs.", "type": "functional", "conditions": "Mus musculus, L1210, 48 h; read-out: ID50 (the source's name)"}, "[2]": {"test_system": "L1210", "experiment": "Fraction of cell population of cultured lymphoid leukemia L1210 cells in mitosis at a dose of 0.01 uM after 12 hr", "type": "functional, Mus musculus"}, "[3]": {"test_system": "L1210", "experiment": "Fraction of cell population of cultured lymphoid leukemia L1210 cells in mitosis at a dose of 0.3 uM after 12 hr", "type": "functional, Mus musculus"}, "[4]": {"test_system": "Mus musculus", "experiment": "Increase in life span at the highest nontoxic dose against P-388 tumor cell […] at 25 mg/kg", "type": "functional", "conditions": "P388", "outline": "(§1)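 Mice bearing lymphocytic leukemia P-388 (parental or drug-resistant sublines). The reported value is the increase in life span at the highest nontoxic dose tested.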"}, "[5]": {"test_system": "L1210", "experiment": "Fraction of cell population of cultured lymphoid leukemia L1210 cells in mitosis at a dose of 0.03 uM after 12 hr", "type": "functional, Mus musculus"}, "[6]": {"test_system": "L1210", "experiment": "Fraction of cell population of cultured lymphoid leukemia L1210 cells in mitosis at a dose of 0.3 uM after 24 hr", "type": "functional, Mus musculus"}, "[7]": {"test_system": "Mus musculus", "experiment": "Increase in life span at the highest nontoxic dose against P-388 tumor cell […] at 67 mg/kg", "type": "functional", "conditions": "P388", "outline": "as §1"}, "[8]": {"test_system": "Mus musculus", "experiment": "Increase in life span at the highest nontoxic dose against P-388 tumor cell […] was determined at 100 mg/kg", "type": "functional", "conditions": "P388", "outline": "as §1"}, "[9]": {"test_system": "Mus musculus", "experiment": "Increase in life span at the highest nontoxic dose against P-388 tumor cell […] at 90 mg/kg", "type": "functional", "conditions": "P388", "outline": "as §1"}, "[10]": {"test_system": "Mus musculus", "experiment": "Increase in life span at the highest nontoxic dose against P-388 tumor cell after 1,5,9 day at 30 mg/kg", "type": "functional", "conditions": "P388", "outline": "as §1"}, "[11]": {"test_system": "Mus musculus", "experiment": "Increase in life span at the highest nontoxic dose against Vincristine-resistant line of P-388 tumor cell […] at 12 mg/kg", "type": "functional", "conditions": "P388", "outline": "as §1"}, "[12]": {"test_system": "Mus musculus", "experiment": "Increase in life span at the highest nontoxic dose against P-388 tumor cell […] at 100 mg/kg", "type": "functional", "conditions": "P388", "outline": "as §1"}, "[13]": {"test_system": "Mus musculus", "experiment": "Increase in life span at the highest nontoxic dose against P-388 tumor cell […] at 50 mg/kg", "type": "functional", "conditions": "P388", "outline": "as §1"}, "[14]": {"test_system": "Mus musculus", "experiment": "Increase in life span at the highest nontoxic dose against P-388 tumor cell […] was determined at 25 mg/kg", "type": "functional", "conditions": "P388", "outline": "as §1"}, "[15]": {"test_system": "Mus musculus", "experiment": "Increase in life span at the highest nontoxic dose against methotrexate resistant cell line of P-388 tumor cell […] at 25 mg/kg", "type": "functional", "conditions": "P388", "outline": "as §1"}, "[16]": {"test_system": "L1210", "experiment": "Fraction of cell population of cultured lymphoid leukemia L1210 cells in mitosis at a dose of 0.1 uM after 12 hr", "type": "functional, Mus musculus"}, "[17]": {"test_system": "Mus musculus", "experiment": "Increase in life span at the highest nontoxic dose against P-388 tumor cell after 1-9 days at 25 mg/kg", "type": "functional", "conditions": "P388", "outline": "as §1"}, "[18]": {"test_system": "Mus musculus", "experiment": "Increase in life span at the highest nontoxic dose against P-388 tumor cell after 1-5 days at 12 mg/kg", "type": "functional", "conditions": "P388", "outline": "as §1"}, "[19]": {"test_system": "Mus musculus", "experiment": "Increase in life span at the highest nontoxic dose against P-388 tumor cell […] at 200 mg/kg", "type": "functional", "conditions": "P388", "outline": "as §1"}, "[20]": {"test_system": "Mus musculus", "experiment": "Increase in life span at the highest nontoxic dose against P-388 tumor cell after 1,5,9 day at 12.5 mg/kg", "type": "functional", "conditions": "P388", "outline": "as §1"}, "[21]": {"test_system": "Mus musculus", "experiment": "Increase in life span at the highest nontoxic dose against P-388 tumor cell after 1,5,9 day at 6.25 mg/kg", "conditions": "P388"}}, "note": "pIC50: −log10 of the molar value."}
{"smiles": "CCOC(=O)Nc1cc2c(c(N)n1)N=C(c1cc(OC)c(OC)c(OC)c1)CN2", "values": [{"measurement": "pIC50", "setting": "[1]", "result": 7.11}]}
{"smiles": "CCOC(=O)Nc1cc2c(c(N)n1)N=C(c1ccc(-c3ccccc3)cc1)CN2", "values": [{"measurement": "Mitotic index", "setting": "[2]", "result": 0.65}, {"measurement": "Mitotic index", "setting": "[3]", "result": 0.42}, {"measurement": "pIC50", "setting": "[1]", "result": 8.21}, {"measurement": "ILS at 25 mg/kg", "setting": "[4]", "result": 36, "unit": "%"}]}
{"smiles": "CCOC(=O)Nc1cc2c(c(N)n1)N=C(CN(C)c1ccccc1)CN2", "values": [{"measurement": "Mitotic index", "setting": "[5]", "result": 0.77}, {"measurement": "Mitotic index", "setting": "[6]", "result": 0.8}, {"measurement": "pIC50", "setting": "[1]", "result": 8.08}, {"measurement": "ILS at 67 mg/kg", "setting": "[7]", "result": 90, "unit": "%"}, {"measurement": "ILS at 100 mg/kg", "setting": "[8]", "result": 114, "unit": "%"}]}
{"smiles": "CCOC(=O)Nc1cc2c(c(N)n1)N=C(c1cccc(OC)c1)CN2", "values": [{"measurement": "pIC50", "setting": "[1]", "result": 8.91}]}
{"smiles": "CCOC(=O)Nc1cc2c(c(N)n1)N=C(c1ccc(F)cc1)CN2", "values": [{"measurement": "pIC50", "setting": "[1]", "result": 8.17}]}
{"smiles": "CCOC(=O)Nc1cc2c(c(N)n1)N=C(c1ccc(N)cc1)CN2", "values": [{"measurement": "pIC50", "setting": "[1]", "result": 7.64}]}
{"smiles": "CCOC(=O)Nc1cc2c(c(N)n1)N=C(c1ccc(C(F)(F)F)cc1)CN2", "values": [{"measurement": "pIC50", "setting": "[1]", "result": 6.82}, {"measurement": "ILS at 90 mg/kg", "setting": "[9]", "result": 0, "unit": "%"}, {"measurement": "ILS at 30 mg/kg", "setting": "[10]", "result": 0, "unit": "%"}]}
{"smiles": "CCOC(=O)Nc1cc2c(c(N)n1)N=C(c1ccc(C)cc1C)CN2", "values": [{"measurement": "pIC50", "setting": "[1]", "result": 7.38}]}
{"smiles": "CCOC(=O)Nc1cc2c(c(N)n1)N=C(c1ccccc1)CN2", "values": [{"measurement": "pIC50", "setting": "[1]", "result": 8.33}, {"measurement": "ILS at 12 mg/kg", "setting": "[11]", "result": 50, "unit": "%"}]}
{"smiles": "CCOC(=O)Nc1cc2c(c(N)n1)N=C(CN(C)c1ccc(Cl)cc1)CN2", "values": [{"measurement": "Mitotic index", "setting": "[5]", "result": 0.71}, {"measurement": "pIC50", "setting": "[1]", "result": 7.84}, {"measurement": "ILS at 100 mg/kg", "setting": "[12]", "result": 65, "unit": "%"}]}
{"smiles": "CCOC(=O)Nc1cc2c(c(N)n1)N=C(CN(C)c1ccc(OC)cc1)CN2", "values": [{"measurement": "Mitotic index", "setting": "[5]", "result": 0.64}, {"measurement": "Mitotic index", "setting": "[3]", "result": 0.49}, {"measurement": "pIC50", "setting": "[1]", "result": 8.10}, {"measurement": "ILS at 50 mg/kg", "setting": "[13]", "result": 80, "unit": "%"}, {"measurement": "ILS at 25 mg/kg", "setting": "[14]", "result": 133, "unit": "%"}, {"measurement": "ILS at 25 mg/kg", "setting": "[15]", "result": 150, "unit": "%"}]}
{"smiles": "CCOC(=O)Nc1cc2c(c(N)n1)N=C(c1ccc(Cl)c(Cl)c1)CN2", "values": [{"measurement": "pIC50", "setting": "[1]", "result": 7.74}]}
{"smiles": "CCOC(=O)Nc1cc2c(c(N)n1)N=C(CN(C)c1ccc(C(=O)OC)cc1)CN2", "values": [{"measurement": "Mitotic index", "setting": "[16]", "result": 0.44}, {"measurement": "Mitotic index", "setting": "[3]", "result": 0.61}, {"measurement": "pIC50", "setting": "[1]", "result": 7.24}, {"measurement": "ILS at 25 mg/kg", "setting": "[17]", "result": 30, "unit": "%"}]}
{"smiles": "CCOC(=O)Nc1cc2c(c(N)n1)N=C(c1ccc(C)cc1)CN2", "values": [{"measurement": "pIC50", "setting": "[1]", "result": 7.62}, {"measurement": "ILS at 12 mg/kg", "setting": "[18]", "result": 30, "unit": "%"}]}
{"smiles": "CCOC(=O)Nc1cc2c(c(N)n1)N=C(c1ccc(Cl)cc1)CN2", "values": [{"measurement": "Mitotic index", "setting": "[6]", "result": 0.26}, {"measurement": "pIC50", "setting": "[1]", "result": 7.28}, {"measurement": "ILS at 200 mg/kg", "setting": "[19]", "result": 38, "unit": "%"}, {"measurement": "ILS at 12.5 mg/kg", "setting": "[20]", "result": 37, "unit": "%"}, {"measurement": "ILS at 6.25 mg/kg", "setting": "[21]", "result": 38, "unit": "%"}]}
{"smiles": "CCOC(=O)Nc1cc2c(c(N)n1)N=C(c1ccc(C)c(C)c1)CN2", "values": [{"measurement": "pIC50", "setting": "[1]", "result": 6.86}]}
{"smiles": "CCOC(=O)Nc1cc2c(c(N)n1)N=C(c1ccc(Cl)cc1Cl)CN2", "values": [{"measurement": "pIC50", "setting": "[1]", "result": 7.36}]}
{"smiles": "CCOC(=O)Nc1cc2c(c(N)n1)N=C(c1ccc(OC)cc1)CN2", "values": [{"measurement": "pIC50", "setting": "[1]", "result": 8.39}, {"measurement": "ILS at 25 mg/kg", "setting": "[4]", "result": 50, "unit": "%"}]}
{"smiles": "COC(=O)Nc1nc2cc(C(=O)c3cccs3)ccc2[nH]1", "note": "[NOCODAZOLE]", "values": [{"measurement": "pIC50", "setting": "[1]", "result": 7.57}]}
{"smiles": "CC[C@]1(O)C[C@H]2CN(CCc3c([nH]c4ccccc34)[C@@](C(=O)OC)(c3cc4c(cc3OC)N(C=O)[C@H]3[C@@](O)(C(=O)OC)[C@H](OC(C)=O)[C@]5(CC)C=CCN6CC[C@]43[C@@H]65)C2)C1", "note": "[VINCRISTINE]", "values": [{"measurement": "pIC50", "setting": "[1]", "result": "> 9.00"}]}
